Assays:
P-glycoprotein (P-gp) = details: in vitro studies; cited from earlier work
[1] = Food effect study: safety and tolerability; assay type: in vivo, human
Outline: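 Healthy males aged 18–55 with BMI 18–30 kg/m² were followed through dosing and a 6–8-day follow-up. Checks: physical examination, clinical laboratory tests, vital signs and 12-lead ECG, with adverse events coded in MedDRA. Events of special interest: ALT ≥2×ULN, QTcF ≥500 ms, Grade ≥2 photosensitivity, symptomatic overdose. Treatment-emergent events were summarised descriptively by organ class, preferred term and dose level for all exposed participants.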

Structure (SMILES): CN1C(=O)c2cccc(OC(F)F)c2[C@H]2C[C@@H]1c1nc3ccc(-c4cnc(C5(N)CCC5)nc4)cc3n12 [Balinatunfib]
- active transport by P-glycoprotein (P-gp) (P-glycoprotein (P-gp)): substrate
- participants with at least one TEAE ([1]; 200 mg fasted (five of eight)): 62.5%
- Any event TEAE, events ([1]; 200 mg fasted, N = 8): 7
- Any event TEAE, participants ([1]; 200 mg fasted, N = 8): 5 (62.5) n (%)
- Blood and lymphatic system disorders TEAE, events ([1]; 200 mg fasted, N = 8): 1
- Blood and lymphatic system disorders TEAE, participants ([1]; 200 mg fasted, N = 8): 1 (12.5) n (%)
- Blood pressure orthostatic decreased TEAE, events ([1]; 200 mg fasted, N = 8): 1
- Blood pressure orthostatic decreased TEAE, participants ([1]; 200 mg fasted, N = 8): 1 (12.5) n (%)
- Diarrhea TEAE, events ([1]; 200 mg fasted, N = 8): 1
- Diarrhea TEAE, participants ([1]; 200 mg fasted, N = 8): 1 (12.5) n (%)
- Dry skin TEAE, events ([1]; 200 mg fasted, N = 8): 1
- Dry skin TEAE, participants ([1]; 200 mg fasted, N = 8): 1 (12.5) n (%)
- Fatigue TEAE, events ([1]; 200 mg fasted, N = 8): 0
- Fatigue TEAE, participants ([1]; 200 mg fasted, N = 8): 0 n (%)
- Flatulence TEAE, events ([1]; 200 mg fasted, N = 8): 1
- Flatulence TEAE, participants ([1]; 200 mg fasted, N = 8): 1 (12.5) n (%)
- Gastrointestinal disorders TEAE, events ([1]; 200 mg fasted, N = 8): 2
- Gastrointestinal disorders TEAE, participants ([1]; 200 mg fasted, N = 8): 2 (25.0) n (%)
- General disorders and administration site conditions TEAE, events ([1]; 200 mg fasted, N = 8): 0
- General disorders and administration site conditions TEAE, participants ([1]; 200 mg fasted, N = 8): 0 n (%)
- Headache TEAE, events ([1]; 200 mg fasted, N = 8): 1
- Headache TEAE, participants ([1]; 200 mg fasted, N = 8): 1 (12.5) n (%)
- Investigations TEAE, events ([1]; 200 mg fasted, N = 8): 1
- Investigations TEAE, participants ([1]; 200 mg fasted, N = 8): 1 (12.5) n (%)
- Loss of consciousness TEAE, events ([1]; 200 mg fasted, N = 8): 1
- Loss of consciousness TEAE, participants ([1]; 200 mg fasted, N = 8): 1 (12.5) n (%)
- Muscle tightness TEAE, events ([1]; 200 mg fasted, N = 8): 0
- Muscle tightness TEAE, participants ([1]; 200 mg fasted, N = 8): 0 n (%)
- Musculoskeletal and connective tissue disorders TEAE, events ([1]; 200 mg fasted, N = 8): 0
- Musculoskeletal and connective tissue disorders TEAE, participants ([1]; 200 mg fasted, N = 8): 0 n (%)
- Nervous system disorders TEAE, events ([1]; 200 mg fasted, N = 8): 2
- Nervous system disorders TEAE, participants ([1]; 200 mg fasted, N = 8): 2 (25.0) n (%)
- Neutropenia TEAE, events ([1]; 200 mg fasted, N = 8): 1
- Neutropenia TEAE, participants ([1]; 200 mg fasted, N = 8): 1 (12.5) n (%)
- Skin and subcutaneous tissue disorders TEAE, events ([1]; 200 mg fasted, N = 8): 1
- Skin and subcutaneous tissue disorders TEAE, participants ([1]; 200 mg fasted, N = 8): 1 (12.5) n (%)
- Tendonitis TEAE, events ([1]; 200 mg fasted, N = 8): 0
- Tendonitis TEAE, participants ([1]; 200 mg fasted, N = 8): 0 n (%)
- neutrophil count in the participant with Grade 2 neutropenia ([1]; 200 mg fasted, Period 1, normal range 1.46–5.85): 1.42e+09 L⁻¹
- participants with at least one TEAE ([1]; 200 mg fed (four of six)): 66.7%
- Any event TEAE, events ([1]; 200 mg fed, N = 6): 6
- Any event TEAE, participants ([1]; 200 mg fed, N = 6): 4 (66.7) n (%)
- Blood and lymphatic system disorders TEAE, events ([1]; 200 mg fed, N = 6): 0
- Blood and lymphatic system disorders TEAE, participants ([1]; 200 mg fed, N = 6): 0 n (%)
- Blood pressure orthostatic decreased TEAE, events ([1]; 200 mg fed, N = 6): 1
- Blood pressure orthostatic decreased TEAE, participants ([1]; 200 mg fed, N = 6): 1 (16.7) n (%)
- Diarrhea TEAE, events ([1]; 200 mg fed, N = 6): 1
- Diarrhea TEAE, participants ([1]; 200 mg fed, N = 6): 1 (16.7) n (%)
- Dry skin TEAE, events ([1]; 200 mg fed, N = 6): 0
- Dry skin TEAE, participants ([1]; 200 mg fed, N = 6): 0 n (%)
- Fatigue TEAE, events ([1]; 200 mg fed, N = 6): 1
- Fatigue TEAE, participants ([1]; 200 mg fed, N = 6): 1 (16.7) n (%)
- Flatulence TEAE, events ([1]; 200 mg fed, N = 6): 0
- Flatulence TEAE, participants ([1]; 200 mg fed, N = 6): 0 n (%)
- Gastrointestinal disorders TEAE, events ([1]; 200 mg fed, N = 6): 1
- Gastrointestinal disorders TEAE, participants ([1]; 200 mg fed, N = 6): 1 (16.7) n (%)
- General disorders and administration site conditions TEAE, events ([1]; 200 mg fed, N = 6): 1
- General disorders and administration site conditions TEAE, participants ([1]; 200 mg fed, N = 6): 1 (16.7) n (%)
- Headache TEAE, events ([1]; 200 mg fed, N = 6): 1
- Headache TEAE, participants ([1]; 200 mg fed, N = 6): 1 (16.7) n (%)
- Investigations TEAE, events ([1]; 200 mg fed, N = 6): 1
- Investigations TEAE, participants ([1]; 200 mg fed, N = 6): 1 (16.7) n (%)
- Loss of consciousness TEAE, events ([1]; 200 mg fed, N = 6): 0
- Loss of consciousness TEAE, participants ([1]; 200 mg fed, N = 6): 0 n (%)
- Muscle tightness TEAE, events ([1]; 200 mg fed, N = 6): 1
- Muscle tightness TEAE, participants ([1]; 200 mg fed, N = 6): 1 (16.7) n (%)
- Musculoskeletal and connective tissue disorders TEAE, events ([1]; 200 mg fed, N = 6): 2
- Musculoskeletal and connective tissue disorders TEAE, participants ([1]; 200 mg fed, N = 6): 2 (33.3) n (%)
- Nervous system disorders TEAE, events ([1]; 200 mg fed, N = 6): 1
- Nervous system disorders TEAE, participants ([1]; 200 mg fed, N = 6): 1 (16.7) n (%)
- Neutropenia TEAE, events ([1]; 200 mg fed, N = 6): 0
